Format in all cases: functional, organism-based
Test [1] deals with Human betaherpesvirus 5. The test can be described thus: Antiviral activity against Human CMV AD169 in HFF cells by PRA. As to conditions: Human betaherpesvirus 5, AD169, HFF.
The subject of test [2] is Human betaherpesvirus 5. In words: Antiviral activity against Human CMV T2291 in HFF cells by PRA. Particulars: Human betaherpesvirus 5, T2291, HFF.
Test [3] concerns Human betaherpesvirus 5. In words: Antiviral activity against Human CMV T2293 in HFF cells by SEAP assay. As to conditions: Human betaherpesvirus 5, T2293, HFF. The gist of the method: (§1)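 Cell-free stocks of AD169-derived recombinant viruses were inoculated at MOI 0.01 to 0.03 onto human foreskin fibroblasts. Cultures were grown without drug or with twofold increasing concentrations of GCV, FOS or CDV for 7 days. Supernatant SEAP activity was then measured. IC50 was derived by linear regression. Values are means and standard deviations of 7 to 23 replicate experiments.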

Test [4] concerns Human betaherpesvirus 5. In words: Antiviral activity against Human CMV T2311 in HFF cells by PRA. Particulars: Human betaherpesvirus 5, T2311, HFF.
The test system of test [5] is Human betaherpesvirus 5. The test can be described thus: Antiviral activity against Human CMV T2291 in HFF cells by SEAP assay. Particulars: Human betaherpesvirus 5, T2291, HFF. An outline of the steps:
as §1

Test [6] deals with Human betaherpesvirus 5. In words: Antiviral activity against Human CMV T2311 in HFF cells by SEAP assay. Particulars: Human betaherpesvirus 5, T2311, HFF. The gist of the method:
as §1

The subject of test [7] is Human betaherpesvirus 5. The test can be described thus: Antiviral activity against Human CMV T2293 in HFF cells by PRA. As to conditions: Human betaherpesvirus 5, T2293, HFF.
The subject of test [8] is Human betaherpesvirus 5. In words: Antiviral activity against Human CMV T2241 in HFF cells by SEAP assay. Particulars: Human betaherpesvirus 5, T2241, HFF. An outline of the steps: as §1
Test [9] has as its system Human betaherpesvirus 5. The test can be described thus: Antiviral activity against Human CMV T2287 in MRC5 cells by PRA. Particulars: Human betaherpesvirus 5, T2287, MRC5. An outline of the steps: (§2)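 Plaque reduction in human lung MRC-5 fibroblasts, 80 to 100% confluent, infected with 50 PFU cell-free virus. Plates centrifuged 600 × g for 30 min, then 1 h at 37°C, 5% CO2. Inoculum removed; grown in duplicate with 0.625–160 μM GCV, 6.25–1,600 μM FOS or 0.0625–16 μM CDV in 0.8% carboxymethyl cellulose medium. Plaques counted at 7 days for IC50. Repeated 8–11 times; mean and SD.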

Test [10] relates to Human betaherpesvirus 5. The test can be described thus: Antiviral activity against Human CMV T2296 in MRC5 cells by PRA. Particulars: Human betaherpesvirus 5, T2296, MRC5. The gist of the method:
as §2

In test [11] the test system is Human betaherpesvirus 5. The test can be described thus: Antiviral activity against Human CMV T2233 in HFF cells by SEAP assay. Particulars: Human betaherpesvirus 5, T2233, HFF. An outline of the steps:
as §1

Test [12] deals with Human betaherpesvirus 5. The test can be described thus: Antiviral activity against Human CMV Towne in MRC5 cells by PRA. Particulars: Human betaherpesvirus 5, Towne. The gist of the method: as §2
For test [13], the system named is Human betaherpesvirus 5. The test can be described thus: Antiviral activity against Human CMV T2211 in HFF cells by SEAP assay. As to conditions: Human betaherpesvirus 5, T2211, HFF. The gist of the method: as §1

As usually defined, the IC50 is the concentration that inhibits the measured activity by half. For the compound `Nc1nc2c(ncn2COC(CO)CO)c(=O)[nH]1` [GANCICLOVIR], the IC50 in the test with Human betaherpesvirus 5 [1] is 1.9 µM; in the test with Human betaherpesvirus 5 [2], 4.1 µM; in the test with Human betaherpesvirus 5 [3], 5.6 µM; in the test on Human betaherpesvirus 5 [4] it was 12.4 µM; with Human betaherpesvirus 5 [5], 7.1 µM; with Human betaherpesvirus 5 [6] it was 30.2 µM. Moreover, the IC50 was found to be 10 µM in the test on Human betaherpesvirus 5 [7]; 1.4 µM in the test with Human betaherpesvirus 5 [8]; 30.1 µM in the test on Human betaherpesvirus 5 [9]; 5.4 µM in the test on Human betaherpesvirus 5 [10]; 1.4 µM in the test with Human betaherpesvirus 5 [11]; 4.9 µM in the test with Human betaherpesvirus 5 [12].

Turning to `O=C(O)P(=O)(O)O` [FOSCARNET], the 50% inhibitory concentration (IC50) with Human betaherpesvirus 5 [1] stood at 78 µM; in the test on Human betaherpesvirus 5 [2], 431 µM; in the test on Human betaherpesvirus 5 [3], 32 µM; in the test on Human betaherpesvirus 5 [4] it was 732 µM; in the test on Human betaherpesvirus 5 [13] it was 41 µM; in the test on Human betaherpesvirus 5 [5], 274 µM. Further, the IC50 worked out at 308 µM with Human betaherpesvirus 5 [6]; 122 µM in the test on Human betaherpesvirus 5 [7]; 42 µM in the test with Human betaherpesvirus 5 [8]; 486 µM in the test with Human betaherpesvirus 5 [9]; 63.4 µM with Human betaherpesvirus 5 [10]; 45 µM with Human betaherpesvirus 5 [11]. In the test with Human betaherpesvirus 5 [12], this compound displayed an IC50 of 62.8 µM.

Regarding `Nc1ccn(C[C@@H](CO)OCP(=O)(O)O)c(=O)n1` [CIDOFOVIR], the IC50 in the test on Human betaherpesvirus 5 [1] was determined as 0.9 µM; with Human betaherpesvirus 5 [2], 3.3 µM; in the test with Human betaherpesvirus 5 [3], 5.2 µM; with Human betaherpesvirus 5 [4] it was 8.9 µM; in the test with Human betaherpesvirus 5 [13], 0.2 µM; in the test with Human betaherpesvirus 5 [5] it was 0.7 µM. Moreover, the 50% inhibitory concentration (IC50) stood at 4.7 µM with Human betaherpesvirus 5 [6]; 4.9 µM with Human betaherpesvirus 5 [7]; 0.3 µM in the test with Human betaherpesvirus 5 [8]; 1.8 µM with Human betaherpesvirus 5 [9]; 0.6 µM with Human betaherpesvirus 5 [10]; 0.3 µM with Human betaherpesvirus 5 [11]. Also, 0.3 µM corresponded to half-maximal inhibition in the test on Human betaherpesvirus 5 [12] (IC50).

Values taken from ChEMBL document CHEMBL1142135, “Multidrug resistance conferred by novel DNA polymerase mutations in human cytomegalovirus isolates” (Antimicrob Agents Chemother, 2007).
